# Assay results from different studies.
# Lines come from different studies, so protocols differ.
# Target: Sodium-dependent noradrenaline transporter (SLC6A2, Homo sapiens, UniProt P23975)
Compound,observed,action,technique,cells,concentration,inhibition [%]
COC(=O)c1ccc(-n2c(C)cc(C(=O)CSc3ccc(NC(C)=O)cc3)c2C)cc1,ligand displacement,,radioligand,,10 µM,50
Clc1ccc(C(c2ccc(Cl)cc2)c2nnnn2CCCCN2CCC(Cc3ccccc3)CC2)cc1,transporter uptake,inhibitor,,HEK293,1 µM,68.8
COc1ccc(-n2nc(OCCCN3CCCCC3)ccc2=O)cc1,ligand displacement,,,,1 µM,18.5
CCN(CC)c1ccc(C2Nc3ccc(C(=O)c4ccccc4)cc3NC3=C2C(=O)CC(C)(C)C3)cc1 (stereo not drawn),ligand displacement,,radioligand,,10 µM,51
O[C@@H]1[C@H](O)[C@@H]2C[C@@H]2[C@H]1n1cnc2c(NCc3cccc(Cl)c3)nc(C#Cc3ccccc3)nc21,ligand displacement,,radioligand,,10 µM,34
Nc1ccc(-c2ccncc2)cc1NC(=O)N1CCCC1,cell-free assay,,,,10 µM,15
Fc1ccc(C(c2ccc(F)cc2)c2nnnn2CCCCN2CCC(c3ccccc3)CC2)cc1,transporter uptake,inhibitor,,HEK293,1 µM,64.4
O[C@@H]1[C@H](O)[C@@H]2C[C@@H]2[C@H]1n1cnc2c(NCCc3ccccc3)nc(C#Cc3ccccc3Cl)nc21,ligand displacement,,radioligand,,10 µM,24
Clc1ccc(C(c2ccccc2)c2nnnn2CCCCN2CCC(CCc3ccccc3)CC2)cc1 (stereo not drawn),transporter uptake,inhibitor,,HEK293,1 µM,72.4
N#Cc1cc(Cn2c(N3CCCC3)nc3ccccc32)ccc1F,ligand displacement,,,,10 µM,39.4
COc1cc(NC(C)=O)c(Cl)cc1C(=O)Nc1nccs1,cell-free assay,,,,10 µM,1.8
c1ccc(CCCC2CCN(CCCCn3nnnc3C(c3ccccc3)c3ccccc3)CC2)cc1,transporter uptake,inhibitor,,HEK293,1 µM,73.9
